From PMC8001668 (International Journal of Nanomedicine, 2021)

Experiments:
MDA-MB-231 cells [1] = test: In vitro cytotoxicity, MTT assay; assay type: cell-based, Human; conditions: for IC50: Homo sapiens
Plasma pharmacokinetics = assay type: in vivo; conditions: SD rats plasma, intraperitoneal, free group received DAS + ROZ
Summary of the method: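 Female SD rats (5 per group) got an intraperitoneal dose of either the free two-drug combination or the micelle formulation, at 5 mg/kg of the kinase inhibitor. Blood (0.3 mL) was taken from 0 min to 24 h and spun at 4000 rpm for 10 min. Plasma (100 µL) was mixed with methanol (300 µL) plus diclofenac sodium internal standard, spun, and analysed by HPLC. Parameters were derived from the concentration–time data.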

MCF-7 cells [2] = test: In vitro cytotoxicity, MTT assay; assay type: cell-based, Human; conditions: for IC50: Homo sapiens
MCF-7 cells [3] = test: Transwell migration experiment; assay type: cell-based, Human; conditions: 24 h treatment
MDA-MB-231 cells [4] = test: Transwell migration experiment; assay type: cell-based, Human; conditions: 24 h treatment

AUC0-∞ of DAS (Plasma pharmacokinetics; DAS 5 mg/kg) [ng·h/mL] | AUC0–24 of DAS (Plasma pharmacokinetics; DAS 5 mg/kg) [ng·h/mL] | SMILES | IC50 (MDA-MB-231 cells [1]; MDA-MB-231, 24 h) [µM] | IC50 (MDA-MB-231 cells [1]; MDA-MB-231, 48 h) [µM] | IC50 (MCF-7 cells [2]; MCF7, 24 h) [µM] | IC50 (MCF-7 cells [2]; MCF7, 48 h) [µM] | cell survival rate (MDA-MB-231 cells [1]; MDA-MB-231 cells, 24 h incubation) | AUC0–24 of ROZ (Plasma pharmacokinetics; DAS dose 5 mg/kg) [ng·h/mL] | AUC0–∞ of ROZ (Plasma pharmacokinetics; DAS dose 5 mg/kg) [ng·h/mL] | number of cells penetrating the membrane (migration) (MCF-7 cells [3]) | cell survival rate (MCF-7 cells [2]; MCF-7 cells, 24 h incubation) | number of cells penetrating the membrane (migration) (MDA-MB-231 cells [4])
2380 ± 1120 | 2260 ± 930 | Cc1nc(Nc2ncc(C(=O)Nc3c(C)cccc3Cl)s2)cc(N2CCN(CCO)CC2)n1 [DAS, Dasatinib] | 73.6 ± 3.8 | 64.7 ± 2.63 | 52 ± 6.83 | 31.2 ± 2.8 |  |  |  |  |  | 
 |  | CN(CCOc1ccc(CC2SC(=O)NC2=O)cc1)c1ccccn1 (centres unmarked) [ROZ, rosiglitazone] |  | 259 ± 27.5 |  | 102 ± 6.2 | higher than 90% | 41060 ± 10850 | 41340 ± 10680 | significantly reduced | higher than 90% | significantly reduced
